The nature of experiment [1]: inhibitors of TNFa-induced NFkB p65 translocation, primary screen, imaging, HUVEC, MLSMR starter and 10KST1 sets (AID 438;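 active = inhibition above 20% together with a positive visual image hit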;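 also: compound added about 3h40 before a 20 min TNFalpha stimulation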;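 as to inhibition: signal is the nuclear over cytoplasmic p65 intensity ratio per well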). To be noted: HUVEC TNFa-induced p65 nuclear translocation; cell count: measured here: nuclei count (cytotoxicity indicator), at 2.08 µM; inhibition: at 2 µM, stronger effect = higher value, 0% TNFa-plus-vehicle, 100% no-TNFa wells.
A short description of experiment [2]: inhibitors of mutant huntingtin aggregation, primary screen, imaging, exon1htt(103Q)mCFP cells, high-content imaging (AID 483;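 active = visual image review flags a hit and inhibition of aggregation exceeds 20%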;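 also: compound exposure lasted 3 days before fixation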;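 as to nuclei count: percent of the per-plate median nuclei count of sample wells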). The note with it: exon1htt(103Q)mCFP cell line, aggregate imaging, at 2 µM; inhibition of aggregation: stronger effect = higher value; nuclei count: measured here: cell count, toxicity.
Experiment [3] in a line: inhibitors of E-selectin induction by TNFa, primary screen, imaging, HUVEC, immunofluorescence, MLSMR starter and 10KST1 sets (AID 487;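 active = visually confirmed hit in the image check and inhibition above 20%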;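 as to inhibition: signal is fraction of cell area covered by stained E-selectin grains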;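 as to nuclei count: 100% = median nuclei count of all wells on the same plate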). The note with it: HUVEC TNFalpha-induced E-selectin immunofluorescence imaging, at 2 µM; inhibition: stronger effect = higher value; nuclei count: measured here: cell number, toxicity.
Experiment [4] concerns the target Voltage-gated potassium channel subunit beta-2 (Rattus norvegicus) (UniProt P62483). Put plainly: KvBeta enzyme negative modulators, primary screen, biochemical, NADPH fluorescence (AID 622).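 Also: slope of raw intensity against log time taken from 70 to 1610 s.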 To be noted: recombinant KvBeta, 4-cyanobenzaldehyde reduction, at 10 µM, stronger effect = higher value.
Experiment [5] has the same target. Kind of experiment: KvBeta positive modulators, primary screen, biochemical, NADPH fluorescence (AID 623;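 active = NADPH fluorescence slope more negative than the mean of all samples by about 3 SD, 99.7% confidence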;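 also: fluorescence intensity change per second fitted from 20 to 320 s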). To be noted: Recombinant KvBeta, NADPH fluorescence decrease slope, 10 min; at 10 µM; stronger effect = lower value.
The target in experiment [6] is Muscarinic acetylcholine receptor M4 (Homo sapiens) (UniProt P08173). Put plainly: compounds altering M4/GIRK thallium flux, either direction, primary screen, M4 allosteric agonist project, cell-based, HEK293 M4/GIRK, BTC-AM (AID 625;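 active = fluorescence slope after compound addition differing from the mean of all tested samples at 99.7% confidence, mostly higher but some lower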;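 also: thallium influx through GIRK channels coupled to M4 in HEK293 cells with BTC-AM dye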). The note with it: at 10 µM, actives lie on both sides. The gist of the method:
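Material: HEK293 cells with M4 receptor and GIRK channels; Times: cells overnight at 37 °C, BTC-AM loading 1 h, reads 2 min total; Technique: kinetic BTC-AM fluorescence sampled at 1 Hz, 10 s pre-addition baseline; Read-out basis: slope over 15–24 s of trace normalized to starting intensity; Controls: carbachol positive, DMSO negative.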

A short description of experiment [7]: inhibitors of Sendai virus-induced IRF3 signaling, primary screen, TLR/RLR signaling modifier project, cell-based, Sendai virus stimulus, luciferase, 10K MLSCN set (AID 602276;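 active = inhibition at or above 50% at 10 µM; inactive = inhibition below 50%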;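 also: firefly luciferase from ISG56 promoter only with Renilla not read in this screen; 0% = Sendai virus plus DMSO and 100% = medium plus DMSO without virus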). To be noted: HEK293 RL24 IRF3 luciferase reporter, at 10 µM, stronger effect = higher value. Background: A reporter such as luciferase makes a cellular process visible.
A short description of experiment [8]: inhibitors of poly I:C-induced TLR3 signaling, primary screen, cell-based, poly I:C stimulus, luciferase, 10K MLSCN set (AID 602277;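 active = inhibition of the reporter signal at or above 50%; inactive = inhibition below 50%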). The note with it: HEK293-TLR3 RL24 IRF3 luciferase reporter, at 10 µM, stronger effect = higher value.

From PubChem BioAssay come the findings set out here.

Structures are written as SMILES. Calls of active or inactive are those of the source.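 The calls were made as follows, unless noted: active = fluorescence slope higher than the sample average by over 3 SD (cut at about -0.22 in these data, passing the limit was not always enough); inactive = the rest.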

Voltage-gated potassium channel subunit beta-2 (Rattus norvegicus), sequence (P62483 whole entry, looked up): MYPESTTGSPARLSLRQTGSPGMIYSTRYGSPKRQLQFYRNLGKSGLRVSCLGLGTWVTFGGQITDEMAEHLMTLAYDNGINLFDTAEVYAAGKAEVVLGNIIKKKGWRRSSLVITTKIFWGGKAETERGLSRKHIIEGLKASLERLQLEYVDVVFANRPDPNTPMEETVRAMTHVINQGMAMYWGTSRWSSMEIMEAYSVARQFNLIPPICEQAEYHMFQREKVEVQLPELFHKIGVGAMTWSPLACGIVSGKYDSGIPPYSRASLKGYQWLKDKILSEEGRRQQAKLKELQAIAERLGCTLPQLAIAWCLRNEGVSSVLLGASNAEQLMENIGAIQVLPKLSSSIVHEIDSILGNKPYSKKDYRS
Muscarinic acetylcholine receptor M4 (Homo sapiens), sequence (P08173 whole entry, looked up): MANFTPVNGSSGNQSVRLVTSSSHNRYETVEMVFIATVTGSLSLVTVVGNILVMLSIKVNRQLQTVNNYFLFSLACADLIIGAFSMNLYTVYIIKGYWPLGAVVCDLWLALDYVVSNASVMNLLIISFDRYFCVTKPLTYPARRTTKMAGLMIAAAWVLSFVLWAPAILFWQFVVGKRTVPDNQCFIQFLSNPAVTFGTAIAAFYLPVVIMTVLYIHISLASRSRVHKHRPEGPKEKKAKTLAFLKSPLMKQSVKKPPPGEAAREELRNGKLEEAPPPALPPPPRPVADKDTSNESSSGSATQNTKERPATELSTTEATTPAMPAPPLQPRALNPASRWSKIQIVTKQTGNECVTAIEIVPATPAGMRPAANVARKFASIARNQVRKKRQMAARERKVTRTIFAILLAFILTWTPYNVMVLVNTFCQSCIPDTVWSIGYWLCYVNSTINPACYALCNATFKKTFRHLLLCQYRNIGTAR

As usually defined, the inhibition is the relative decrease from the control value, in per cent. As for `NC(=O)CSc1nnc(-c2ccc(O)cc2)n1Cc1ccco1`, in experiment [1], the cell count was 371. Moreover, the inhibition was -0.2% (inactive) in experiment [1], -112% (inactive) in experiment [3], 11.3% (inactive) in experiment [7] and 19.8% (inactive) in experiment [8]. Also, the inhibition of aggregation in experiment [2] is 18.6% (inactive). Also, the values for the nuclei count in experiment [2] and in experiment [3] were 98.1% and 93.2%, respectively. The fluorescence slope in experiment [4] was -0.531 (inactive); in experiment [6] it was 0.00558 (inactive). The NADPH fluorescence slope in experiment [5] was -4.4e-05 (inactive).

For the molecule `COc1cc(CNc2ccc(N3CCOCC3)c(C(=O)O)c2)ccc1OCC(N)=O`, the cell count in experiment [1] amounted to 362. Also, the inhibition is -2.2% (inactive) in experiment [1], 26.6% (inactive) in experiment [3], 5.32% (inactive) in experiment [7] and 9.86% (inactive) in experiment [8]. In experiment [2], the inhibition of aggregation is -15.5% (inactive). Also, the values for the nuclei count in experiment [2] and in experiment [3] were 99.3% and 98.6%, respectively. For the same molecule, the fluorescence slope is -0.343 (inactive) in experiment [4] and 0.00665 (inactive) in experiment [6]. Also, the NADPH fluorescence slope in experiment [5] was 0.000117 (inactive).

For the molecule `CCOC(=O)c1c(C)[nH]c(C=Nc2ccccc2)c1O`, the cell count in experiment [1] turned out to be 666. Also, the inhibition in experiment [1] was 4.3% (inactive); in experiment [3], -28.4% (inactive); in experiment [7], -11% (inactive); in experiment [8], -41.4% (inactive). The inhibition of aggregation in experiment [2] is 12.6% (inactive). The nuclei count came to 88.7% in experiment [2] and 103% in experiment [3]. Further, the fluorescence slope was -0.598 (inactive) in experiment [4] and 0.00349 (inactive) in experiment [6]. The NADPH fluorescence slope in experiment [5] was 5.5e-06 (inactive).

As for `COc1ccc(-n2nc(C(=O)Nc3ccc4c(c3)OCO4)c3c4ccccc4n(C)c3c2=O)cc1`, the cell count in experiment [1] turned out to be 218. Further, the inhibition in experiment [1] is 4.3% (inactive); in experiment [3], -66% (inactive); in experiment [7], 10.3% (inactive); in experiment [8] it was 24.3% (inactive). Further, the inhibition of aggregation in experiment [2] is -21.9% (inactive). The nuclei count in experiment [2] came out at 47.3%; in experiment [3] it was 97.1%. For the same molecule, the fluorescence slope is -0.566 (inactive) in experiment [4] and 0.0112 (active) in experiment [6]. The NADPH fluorescence slope in experiment [5] is 4e-06 (inactive).

With `Cc1cccc(C)c1NC(=O)CC(NCc1ccco1)C(=O)O` (centres undefined), in experiment [1], the cell count amounted to 623. Further, the inhibition in experiment [1] is -8.3% (inactive); in experiment [3], 26.5% (inactive); in experiment [7] it was 10.4% (inactive); in experiment [8], 23.1% (inactive). The inhibition of aggregation in experiment [2] was -5.4% (inactive). In addition, the nuclei count in experiment [2] came out at 71.3%; in experiment [3], 105%. The results for the fluorescence slope in experiment [4] and in experiment [6] were -0.364 (inactive) and 0.00596 (inactive), respectively. The NADPH fluorescence slope in experiment [5] is -6.5e-05 (inactive).

As for `COc1cc2c(cc1OC)CN(Cc1nc3ccsc3c(=O)[nH]1)CC2`, in experiment [1], the cell count is 335. The inhibition is -6.2% (inactive) in experiment [1], -5.2% (inactive) in experiment [3], 24.1% (inactive) in experiment [7] and 41.1% (inactive) in experiment [8]. The inhibition of aggregation in experiment [2] was 26.3% (inactive). Moreover, the values for the nuclei count in experiment [2] and in experiment [3] were 93% and 110%, respectively. The results for the fluorescence slope in experiment [4] and in experiment [6] were -0.579 (inactive) and 0.0061 (inactive), respectively. The NADPH fluorescence slope in experiment [5] is -3.9e-05 (inactive).

Turning to `CC(C)C(=O)Nc1cccc(NC(=O)c2cccnc2)c1`, in experiment [1], the cell count turned out to be 311. Moreover, the inhibition in experiment [1] is 7.2% (inactive); in experiment [3] it was -167% (inactive); in experiment [7] it was -7.88% (inactive); in experiment [8], -11.4% (inactive). In addition, in experiment [2], the inhibition of aggregation is -20.9% (inactive). The nuclei count in experiment [2] worked out at 95.6%; in experiment [3], 104%. Further, the results for the fluorescence slope in experiment [4] and in experiment [6] were -0.611 (inactive) and 0.00325 (inactive), respectively. Also, the NADPH fluorescence slope in experiment [5] was 7.6e-06 (inactive).

On to `COC(=O)C1=C(C)NC(=O)C1(NC(=O)CN1CCCC1=O)C(F)(F)F` (centres undefined), for which, in experiment [1], the cell count is 879. Besides, the inhibition is 3.6% (inactive) in experiment [1], -79.8% (inactive) in experiment [3], 9.49% (inactive) in experiment [7] and 21.7% (inactive) in experiment [8]. In experiment [2], the inhibition of aggregation is 6.7% (inactive). Besides, the nuclei count in experiment [2] was determined as 106%; in experiment [3], 133%. Moreover, the fluorescence slope in experiment [4] was -0.435 (inactive); in experiment [6], 0.00621 (inactive). The NADPH fluorescence slope in experiment [5] was -7.2e-05 (inactive).

With `Cc1cc(C(=O)O)ccc1-n1c(C)ccc1C`, the cell count in experiment [1] is 332. For the same molecule, the inhibition in experiment [1] is -3.7% (inactive); in experiment [3] it was -88.3% (inactive); in experiment [7], 14.8% (inactive); in experiment [8], 20% (inactive). The inhibition of aggregation in experiment [2] is 0.1% (inactive). Also, the nuclei count was 106% in experiment [2] and 118% in experiment [3]. Moreover, the fluorescence slope in experiment [4] is -0.554 (inactive); in experiment [6], 0.00607 (inactive). Further, the NADPH fluorescence slope in experiment [5] is -3.5e-05 (inactive).

`NCC(O)COc1ccc2c(c1)OCO2` (centres undefined): the cell count in experiment [1] turned out to be 378. In addition, the inhibition is -7% (inactive) in experiment [1], -61.9% (inactive) in experiment [3], -1.42% (inactive) in experiment [7] and 3.66% (inactive) in experiment [8]. Further, the inhibition of aggregation in experiment [2] is -7.4% (inactive). In addition, the nuclei count in experiment [2] was 99.3%; in experiment [3], 103%. Besides, the results for the fluorescence slope in experiment [4] and in experiment [6] were -0.551 (inactive) and 0.00335 (inactive), respectively. For the same molecule, the NADPH fluorescence slope in experiment [5] was -0.000108 (inactive).

Turning to `COc1ccc(C2CC(c3ccc(Cl)cc3)Nc3nc(NC(=O)c4ccco4)nn32)cc1` (centres undefined), the cell count in experiment [1] came to 574. The inhibition in experiment [1] is -11.9% (inactive); in experiment [3] it was 27.9% (inactive); in experiment [7], 14.1% (inactive); in experiment [8], 24.6% (inactive). The inhibition of aggregation in experiment [2] is -6.2% (inactive). The nuclei count in experiment [2] is 98.1%; in experiment [3], 91.8%. In addition, the values for the fluorescence slope in experiment [4] and in experiment [6] were -0.427 (inactive) and 0.00611 (inactive), respectively. Further, in experiment [5], the NADPH fluorescence slope is -6.7e-05 (inactive).

Regarding `CCC(Sc1ccc2nnc(-c3ccc(F)cc3)n2n1)C(=O)OC` (centres undefined), the cell count in experiment [1] came out at 562. In addition, the inhibition in experiment [1] is -16.6% (inactive); in experiment [3], -73.4% (inactive); in experiment [7], 17.3% (inactive); in experiment [8], 19.1% (inactive). Also, the inhibition of aggregation in experiment [2] was 25.1% (inactive). Also, the nuclei count in experiment [2] and in experiment [3] was 117% each time. Also, the fluorescence slope was -0.185 (inactive) in experiment [4] and 0.00751 (inactive) in experiment [6]. Further, the NADPH fluorescence slope in experiment [5] is -7e-06 (inactive).

On to `COc1ccccc1NC(=O)N(Cc1ccccc1)c1ccccn1`, for which, in experiment [1], the cell count was 756. Moreover, the inhibition is 3.2% (inactive) in experiment [1], 19.9% (inactive) in experiment [3], -7.55% (inactive) in experiment [7] and -38.8% (inactive) in experiment [8]. Besides, the inhibition of aggregation in experiment [2] was -5.9% (inactive). Further, the nuclei count in experiment [2] was 93.7%; in experiment [3], 114%. For the same molecule, the results for the fluorescence slope in experiment [4] and in experiment [6] were -0.581 (inactive) and 0.00744 (inactive), respectively. For the same molecule, the NADPH fluorescence slope in experiment [5] is -7e-05 (inactive).

As to `Cc1ccc(C(=O)OCC(=O)c2ccc(Cl)s2)s1`, the cell count in experiment [1] worked out at 654. Moreover, the inhibition in experiment [1] was -24.7% (inactive); in experiment [3] it was -13.1% (inactive); in experiment [7] it was -26% (inactive); in experiment [8], -58% (inactive). For the same molecule, the inhibition of aggregation in experiment [2] was 10.6% (inactive). Besides, the nuclei count worked out at 86% in experiment [2] and 121% in experiment [3]. The fluorescence slope in experiment [4] is -0.454 (inactive); in experiment [6], 0.00572 (inactive). The NADPH fluorescence slope in experiment [5] was 0.000104 (inactive).
